Laboratory results as given in ChEMBL document CHEMBL2010675, “Discovery of GS-9451: an acid inhibitor of the hepatitis C virus NS3/4A protease” (Bioorg Med Chem Lett, 2012).
In brackets after ≈: the same amount, converted by molar mass.

How the values were obtained:
[1] = Oral bioavailability in dog at 4 mg/kg; format: ADME, organism-based, Canis lupus familiaris; conditions: in vivo
Outline: (§1)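 Dosed at 1.0 mg/kg iv and 4.0 mg/kg po; plasma drug levels followed to derive iv t1/2, oral AUC, clearance, Vdss and oral bioavailability (F).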

[2] = test system: Canis familiaris; assay: AUC in dog at 4 mg/kg, po; format: ADME, organism-based, Canis lupus familiaris, Plasma; set-up: dose 4 mg/kg, route oral; conditions: in vivo; outline: as §1
[3] = Thermodynamic solubility of the compound at pH 2.2; format: physicochemical; conditions: buffer, read-out: Therm_solubility
[4] = test system: Hepatitis C virus; assay: Antiviral activity against Hepatitis C virus genotype 1b infected in human Huh cells by luciferase reporter gene based replicon assay; format: functional, organism-based, Hepacivirus hominis
Outline: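 EC50 from a cell-based assay in Huh-luc cells carrying a subgenomic HCV genotype 1b replicon, with luciferase reporter read-out.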

[5] = Thermodynamic solubility of the compound at pH 7.3; format: physicochemical; conditions: buffer, read-out: Therm_solubility
[6] = Permeability from apical to basolateral side in human Caco2 cells; format: ADME, cell-based; conditions: Caco-2, read-out: permeability
[7] = Clearance in dog at 1 mg/kg, iv and 4 mg/kg, po; format: ADME, organism-based, Canis lupus familiaris; conditions: in vivo; outline: as §1
[8] = Volume of distribution at steady state in dog at 1 mg/kg, iv and 4 mg/kg, po; format: ADME, organism-based, Canis lupus familiaris; conditions: in vivo, read-out: Vdss; outline: as §1
[9] = Half life in dog at 1 mg/kg, iv; format: ADME, organism-based, Canis lupus familiaris; set-up: dose 1 mg/kg, route intravenous; conditions: in vivo; outline: as §1
[10] = test system: Hepatitis C virus; assay: Inhibition of Hepatitis C virus genotype 1b NS3/4A protease; set-up: species or system Hepatitis C virus subtype 1b
[11] = Permeability from basolateral to apical side in human Caco2 cells; format: ADME, cell-based; conditions: Caco-2, read-out: permeability
[12] = Clearance in cynomolgus monkey at 1 mg/kg, iv and 4 mg/kg, po; format: ADME, organism-based, Macaca fascicularis; conditions: in vivo; outline: as §1
[13] = Plasma concentration in human at 300 mg after 24 hrs
[14] = Oral bioavailability in rat at 4 mg/kg; format: ADME, organism-based; conditions: in vivo
[15] = target: T1, Broad substrate specificity ATP-binding cassette transporter ABCG2 (Homo sapiens, UniProt Q9UNQ0); assay: Inhibition of BCRP; format: ADME
T1 sequence (Q9UNQ0 whole entry): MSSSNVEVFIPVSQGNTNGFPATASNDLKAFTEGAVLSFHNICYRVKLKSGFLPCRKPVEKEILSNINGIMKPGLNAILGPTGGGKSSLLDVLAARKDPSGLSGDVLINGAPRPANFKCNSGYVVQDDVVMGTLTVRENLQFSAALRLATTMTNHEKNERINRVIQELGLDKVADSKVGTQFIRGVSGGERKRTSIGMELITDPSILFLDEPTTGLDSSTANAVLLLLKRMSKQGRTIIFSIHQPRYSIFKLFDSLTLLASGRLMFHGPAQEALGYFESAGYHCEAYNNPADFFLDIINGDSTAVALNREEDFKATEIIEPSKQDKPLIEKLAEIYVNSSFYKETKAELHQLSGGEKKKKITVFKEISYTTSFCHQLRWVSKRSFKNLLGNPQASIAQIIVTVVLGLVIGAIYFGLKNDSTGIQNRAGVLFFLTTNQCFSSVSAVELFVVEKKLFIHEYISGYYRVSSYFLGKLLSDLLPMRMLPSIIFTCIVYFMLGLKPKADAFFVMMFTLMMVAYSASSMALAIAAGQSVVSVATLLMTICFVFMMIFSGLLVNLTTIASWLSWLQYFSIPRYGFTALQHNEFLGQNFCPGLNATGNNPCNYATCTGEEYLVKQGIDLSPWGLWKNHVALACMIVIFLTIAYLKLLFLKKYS

[16] = Half life in cynomolgus monkey microsomes; format: ADME, Macaca fascicularis, Microsome
[17] = Cmax in cynomolgus monkey at 4 mg/kg, po; format: ADME, organism-based, Macaca fascicularis; set-up: dose 4 mg/kg, route oral; conditions: in vivo
[18] = test system: Cynomolgus monkey; assay: AUC in cynomolgus monkey at 4 mg/kg, po; format: ADME, organism-based, Macaca fascicularis, Plasma; set-up: dose 4 mg/kg, route oral; conditions: in vivo; outline: as §1
[19] = Volume of distribution at steady state in rat at 1 mg/kg, iv and 4 mg/kg, po; format: ADME, organism-based; conditions: in vivo, read-out: Vdss
[20] = target: Multidrug resistance-associated protein 1 (Homo sapiens, UniProt P33527); assay: Inhibition of MRP1
[21] = Selectivity for hepatitis C virus NS3/4A protease over human cathepsin L
[22] = Fraction unbound in human plasma; format: ADME, cell-free
[23] = Half life in human microsomes; format: ADME, Microsome
[24] = Fraction unbound in rat plasma; format: ADME, cell-free
[25] = Drug excretion in rat bile at 1 mg/kg, iv; format: ADME, organism-based; set-up: dose 1 mg/kg, route intravenous; conditions: read-out: Drug excretion
Outline: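 Bile-duct cannulated rats given drug intravenously; bile collected and the fraction of total dose recovered as parent compound and as glucuronide conjugates measured.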

[26] = Elimination half life in human at 10 to 1000 mg; conditions: in vivo, read-out: beta t1/2 (converted)
[27] = Selectivity for hepatitis C virus NS3/4A protease over human leukocyte elastase
[28] = Half life in cynomolgus monkey at 1 mg/kg, iv; format: ADME, organism-based, Macaca fascicularis; set-up: dose 1 mg/kg, route intravenous; conditions: in vivo; outline: as §1
[29] = Inhibition of cytochrome P450 up to 25 uM; format: ADME
[30] = Fraction unbound in cynomolgus monkey plasma; format: ADME, cell-free, Macaca fascicularis
[31] = Cmax in dog at 4 mg/kg, po; format: ADME, organism-based, Canis lupus familiaris; set-up: dose 4 mg/kg, route oral; conditions: in vivo
[32] = Cmax in rat at 4 mg/kg, po; format: ADME, organism-based; set-up: dose 4 mg/kg, route oral; conditions: in vivo
[33] = target: Voltage-gated inwardly rectifying potassium channel KCNH2 (Homo sapiens, UniProt Q12809); assay: Inhibition of human Erg up to 25 uM
[34] = Volume of distribution at steady state in cynomolgus monkey at 1 mg/kg, iv and 4 mg/kg, po; format: ADME, organism-based, Macaca fascicularis; conditions: in vivo, read-out: Vdss; outline: as §1
[35] = Oral bioavailability in cynomolgus monkey at 4 mg/kg; format: ADME, organism-based, Macaca fascicularis; conditions: in vivo; outline: as §1
[36] = test system: Hepatitis C virus; assay: Antiviral activity against Hepatitis C virus genotype 1a infected in human assessed as log decrease in viral RNA level at 200 mg, po for 3 days; format: functional, Hepacivirus hominis, subtype 1a
[37] = test system: Hepatitis C virus; assay: Antiviral activity against Hepatitis C virus genotype 1a infected in human assessed as log decrease in viral RNA level at 60 mg, po for 3 days; format: functional, Hepacivirus hominis, subtype 1a
[38] = Clearance in rat at 1 mg/kg, iv and 4 mg/kg, po; format: ADME, organism-based; conditions: in vivo
[39] = Selectivity for hepatitis C virus NS3/4A protease over human cathepsin D
[40] = Half life in dog microsomes; format: ADME, Canis lupus familiaris, Microsome
[41] = Inhibition of p-glycoprotein
[42] = Half life in rat microsomes; format: ADME, Microsome
[43] = Fraction unbound in dog plasma; format: ADME, cell-free, Canis lupus familiaris
[44] = Selectivity for hepatitis C virus NS3/4A protease over human proteinase 3
[45] = test system: Hepatitis C virus; assay: Antiviral activity against Hepatitis C virus genotype 1a infected in human assessed as log decrease in viral RNA level at 400 mg, po for 3 days; format: functional, Hepacivirus hominis, subtype 1a
[46] = target: ATP-binding cassette sub-family C member 2 (Homo sapiens, UniProt Q92887); assay: Inhibition of MRP2
[47] = Half life in rat at 1 mg/kg, iv; format: ADME, organism-based; set-up: dose 1 mg/kg, route intravenous; conditions: in vivo
[48] = test system: Rattus norvegicus; assay: AUC in rat at 4 mg/kg, po; format: ADME, organism-based, Plasma; set-up: dose 4 mg/kg, route oral; conditions: in vivo

Chain of ATP-binding cassette sub-family C member 2 (Q92887 whole entry): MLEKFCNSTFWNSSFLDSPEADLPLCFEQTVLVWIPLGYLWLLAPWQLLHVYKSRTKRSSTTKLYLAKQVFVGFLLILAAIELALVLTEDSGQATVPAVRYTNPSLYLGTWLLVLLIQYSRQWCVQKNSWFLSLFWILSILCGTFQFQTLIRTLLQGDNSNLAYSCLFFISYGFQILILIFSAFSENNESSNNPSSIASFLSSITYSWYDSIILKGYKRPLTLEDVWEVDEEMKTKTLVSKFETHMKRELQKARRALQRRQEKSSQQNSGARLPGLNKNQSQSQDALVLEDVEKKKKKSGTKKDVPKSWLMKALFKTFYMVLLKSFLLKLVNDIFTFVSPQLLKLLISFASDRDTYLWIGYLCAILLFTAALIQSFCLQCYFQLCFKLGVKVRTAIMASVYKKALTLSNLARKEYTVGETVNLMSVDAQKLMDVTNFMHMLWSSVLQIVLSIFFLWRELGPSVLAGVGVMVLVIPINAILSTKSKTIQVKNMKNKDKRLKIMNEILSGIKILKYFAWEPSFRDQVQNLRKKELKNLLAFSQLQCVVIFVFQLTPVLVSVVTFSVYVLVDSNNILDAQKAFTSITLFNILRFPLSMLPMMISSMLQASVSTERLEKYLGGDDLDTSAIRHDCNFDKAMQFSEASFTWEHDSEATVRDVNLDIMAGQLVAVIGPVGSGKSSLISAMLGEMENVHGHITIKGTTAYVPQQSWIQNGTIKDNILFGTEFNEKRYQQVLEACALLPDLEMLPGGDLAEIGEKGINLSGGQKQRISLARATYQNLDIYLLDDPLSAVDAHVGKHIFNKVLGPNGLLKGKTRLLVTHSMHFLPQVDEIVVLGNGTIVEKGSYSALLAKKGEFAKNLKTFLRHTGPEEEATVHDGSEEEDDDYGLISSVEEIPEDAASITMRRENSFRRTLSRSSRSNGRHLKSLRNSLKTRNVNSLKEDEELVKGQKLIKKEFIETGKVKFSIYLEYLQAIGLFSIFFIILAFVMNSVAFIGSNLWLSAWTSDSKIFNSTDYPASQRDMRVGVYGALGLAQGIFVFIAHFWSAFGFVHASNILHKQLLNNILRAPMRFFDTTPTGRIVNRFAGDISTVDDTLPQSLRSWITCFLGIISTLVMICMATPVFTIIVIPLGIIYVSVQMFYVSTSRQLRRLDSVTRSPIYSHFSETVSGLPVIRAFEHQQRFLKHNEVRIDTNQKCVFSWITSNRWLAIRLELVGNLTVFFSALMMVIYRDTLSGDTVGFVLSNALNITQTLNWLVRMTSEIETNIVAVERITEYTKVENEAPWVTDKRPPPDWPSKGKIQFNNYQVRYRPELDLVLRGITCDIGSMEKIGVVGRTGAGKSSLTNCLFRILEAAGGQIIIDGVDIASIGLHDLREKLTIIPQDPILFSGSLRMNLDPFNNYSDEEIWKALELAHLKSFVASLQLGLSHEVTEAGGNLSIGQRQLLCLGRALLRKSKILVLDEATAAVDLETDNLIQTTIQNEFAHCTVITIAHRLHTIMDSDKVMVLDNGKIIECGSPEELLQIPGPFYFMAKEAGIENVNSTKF
Chain of Multidrug resistance-associated protein 1 (P33527 whole entry): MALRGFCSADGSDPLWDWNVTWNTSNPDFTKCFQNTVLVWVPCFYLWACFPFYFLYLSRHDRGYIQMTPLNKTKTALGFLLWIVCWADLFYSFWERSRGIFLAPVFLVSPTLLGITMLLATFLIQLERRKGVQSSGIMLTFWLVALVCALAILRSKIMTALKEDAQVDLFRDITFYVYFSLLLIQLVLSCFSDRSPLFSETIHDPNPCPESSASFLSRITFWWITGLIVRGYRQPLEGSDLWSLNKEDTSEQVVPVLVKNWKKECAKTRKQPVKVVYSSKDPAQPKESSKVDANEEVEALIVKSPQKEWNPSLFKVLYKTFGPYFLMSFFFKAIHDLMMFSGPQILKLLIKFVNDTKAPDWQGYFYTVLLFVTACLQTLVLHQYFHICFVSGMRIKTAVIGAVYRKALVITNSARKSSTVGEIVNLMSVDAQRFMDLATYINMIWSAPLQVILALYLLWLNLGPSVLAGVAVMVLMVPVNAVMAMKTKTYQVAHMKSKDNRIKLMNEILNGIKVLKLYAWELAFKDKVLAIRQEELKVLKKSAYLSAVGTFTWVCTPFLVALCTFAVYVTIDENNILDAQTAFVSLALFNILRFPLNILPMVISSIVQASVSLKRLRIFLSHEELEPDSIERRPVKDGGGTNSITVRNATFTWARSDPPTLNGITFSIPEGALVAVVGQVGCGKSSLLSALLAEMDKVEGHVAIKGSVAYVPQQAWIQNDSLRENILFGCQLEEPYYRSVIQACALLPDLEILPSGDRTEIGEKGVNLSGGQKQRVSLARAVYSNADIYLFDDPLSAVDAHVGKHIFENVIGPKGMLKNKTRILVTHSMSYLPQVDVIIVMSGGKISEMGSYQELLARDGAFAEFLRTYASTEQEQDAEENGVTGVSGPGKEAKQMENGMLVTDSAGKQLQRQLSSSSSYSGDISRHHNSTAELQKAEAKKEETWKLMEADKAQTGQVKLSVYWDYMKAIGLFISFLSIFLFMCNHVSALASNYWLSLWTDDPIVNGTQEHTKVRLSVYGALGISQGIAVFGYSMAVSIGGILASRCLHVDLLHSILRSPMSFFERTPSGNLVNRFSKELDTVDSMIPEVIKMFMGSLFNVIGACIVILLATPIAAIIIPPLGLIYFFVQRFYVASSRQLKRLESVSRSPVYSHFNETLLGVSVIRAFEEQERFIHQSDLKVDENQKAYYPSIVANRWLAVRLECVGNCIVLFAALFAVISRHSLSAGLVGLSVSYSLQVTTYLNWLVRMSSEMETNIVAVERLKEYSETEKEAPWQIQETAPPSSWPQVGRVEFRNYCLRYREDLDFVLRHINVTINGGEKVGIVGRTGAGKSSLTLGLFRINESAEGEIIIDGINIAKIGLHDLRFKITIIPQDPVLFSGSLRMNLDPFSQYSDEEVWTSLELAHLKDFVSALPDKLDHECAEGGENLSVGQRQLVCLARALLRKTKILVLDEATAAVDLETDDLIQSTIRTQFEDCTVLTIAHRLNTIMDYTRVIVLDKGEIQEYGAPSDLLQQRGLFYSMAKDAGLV
Chain of Voltage-gated inwardly rectifying potassium channel KCNH2 (Q12809 whole entry): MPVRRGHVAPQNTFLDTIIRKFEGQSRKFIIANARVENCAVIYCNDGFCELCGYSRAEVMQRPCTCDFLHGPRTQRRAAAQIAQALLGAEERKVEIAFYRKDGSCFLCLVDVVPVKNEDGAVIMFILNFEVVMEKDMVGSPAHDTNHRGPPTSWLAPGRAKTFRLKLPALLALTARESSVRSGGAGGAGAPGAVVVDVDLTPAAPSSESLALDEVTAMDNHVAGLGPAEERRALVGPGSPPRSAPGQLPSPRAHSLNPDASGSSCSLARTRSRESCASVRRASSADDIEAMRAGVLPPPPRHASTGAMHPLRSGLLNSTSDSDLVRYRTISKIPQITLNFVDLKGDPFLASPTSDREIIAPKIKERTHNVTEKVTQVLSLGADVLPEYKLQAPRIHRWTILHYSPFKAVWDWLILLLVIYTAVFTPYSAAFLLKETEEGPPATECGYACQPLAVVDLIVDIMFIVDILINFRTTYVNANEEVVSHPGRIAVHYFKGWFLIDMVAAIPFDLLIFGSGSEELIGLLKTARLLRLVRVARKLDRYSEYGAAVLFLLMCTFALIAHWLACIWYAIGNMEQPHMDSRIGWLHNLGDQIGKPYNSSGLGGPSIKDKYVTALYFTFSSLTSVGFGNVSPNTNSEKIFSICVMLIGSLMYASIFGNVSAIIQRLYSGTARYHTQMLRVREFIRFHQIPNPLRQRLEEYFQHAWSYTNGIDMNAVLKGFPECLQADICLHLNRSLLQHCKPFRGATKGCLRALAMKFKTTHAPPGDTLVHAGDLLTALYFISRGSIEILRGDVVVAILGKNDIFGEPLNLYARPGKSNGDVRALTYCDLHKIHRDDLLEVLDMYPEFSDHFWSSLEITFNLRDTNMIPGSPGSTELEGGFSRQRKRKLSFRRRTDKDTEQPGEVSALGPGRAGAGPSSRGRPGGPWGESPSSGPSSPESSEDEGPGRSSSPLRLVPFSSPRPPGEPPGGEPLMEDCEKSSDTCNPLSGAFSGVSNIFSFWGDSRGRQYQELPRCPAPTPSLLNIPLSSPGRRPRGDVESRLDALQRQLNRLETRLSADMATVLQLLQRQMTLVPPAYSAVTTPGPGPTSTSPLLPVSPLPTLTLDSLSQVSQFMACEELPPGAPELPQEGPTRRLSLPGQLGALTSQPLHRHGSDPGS

CC[C@@H]1C[C@]1(NC(=O)[C@@H]1C[C@@H](Oc2cc(-c3csc(NC(C)C)n3)nc3c(Cl)c(OCCN4CCOCC4(C)C)ccc23)CN1C(=O)[C@@H](NC(=O)O[C@@H]1C[C@@H]2C[C@@H]2C1)C(C)(C)C)C(=O)O
bioavailability [1]: 24% | AUC [2]: 38.3 µM·h | solubility thermodynamic [3]: 1900 µM (≈ 1780 µg/mL) | EC50 [4]: 3.2 nM | solubility thermodynamic [5]: 22 µM (≈ 20.6 µg/mL) | Papp A→B [6]: 6.6 ×10⁻⁶ cm/s | clearance [7]: 0.5 mL/min/kg | Vd [8]: 0.21 L/kg | half-life [9]: 348 min | IC50 [10]: 4.2 nM | Papp B→A [11]: 10 ×10⁻⁶ cm/s

CC[C@@H]1C[C@]1(NC(=O)[C@@H]1C[C@@H](Oc2cc(-c3csc(NC(C)C)n3)nc3c(Cl)c(OCCN4CC[C@@H](OC)C4)ccc23)CN1C(=O)[C@@H](NC(=O)O[C@@H]1C[C@@H]2C[C@@H]2C1)C(C)(C)C)C(=O)O
bioavailability [1]: 45% | AUC [2]: 8.33 µM·h | solubility thermodynamic [3]: > 100 µM | EC50 [4]: 3.8 nM | solubility thermodynamic [5]: 59 µM (≈ 54.5 µg/mL) | Papp A→B [6]: 6.1 ×10⁻⁶ cm/s | clearance [7]: 3.67 mL/min/kg | Vd [8]: 0.66 L/kg | half-life [9]: 126 min | IC50 [10]: 2.9 nM | Papp B→A [11]: 30 ×10⁻⁶ cm/s

CC[C@@H]1C[C@]1(NC(=O)[C@@H]1C[C@@H](Oc2cc(-c3csc(NC(C)C)n3)nc3c(Cl)c(OCCN4CCCCC4)ccc23)CN1C(=O)[C@@H](NC(=O)O[C@@H]1C[C@@H]2C[C@@H]2C1)C(C)(C)C)C(=O)O
bioavailability [1]: 32% | AUC [2]: 19.7 µM·h | solubility thermodynamic [3]: > 100 µM | EC50 [4]: 7.5 nM | solubility thermodynamic [5]: 80 µM (≈ 72.7 µg/mL) | Papp A→B [6]: 6.7 ×10⁻⁶ cm/s | clearance [7]: 2.17 mL/min/kg | Vd [8]: 0.39 L/kg | half-life [9]: 180 min | IC50 [10]: 25 nM | Papp B→A [11]: 20 ×10⁻⁶ cm/s

CC[C@@H]1C[C@]1(NC(=O)[C@@H]1C[C@@H](Oc2cc(-c3csc(NC(C)C)n3)nc3c(Cl)c(OCCN4CCOCC4)ccc23)CN1C(=O)[C@@H](NC(=O)O[C@@H]1C[C@@H]2C[C@@H]2C1)C(C)(C)C)C(=O)O [VEDROPREVIR]
clearance [12]: 4.83 mL/min/kg | concentration at 24 h [13]: 400 nM | bioavailability [14]: 62% | IC50 [15]: 1400 nM | bioavailability [1]: 142% | half-life [16]: 79 min | Cmax [17]: 3.47 µM | AUC [18]: 13.1 µM·h | AUC [2]: 21.8 µM·h | Vd [19]: 2.3 L/kg | IC50 [20]: 14.9 µM | inhibition (INH) [20]: Dose-dependent effect | Selectivity ratio [21]: > 50000 | fraction unbound [22]: 0.026 | half-life [23]: > 395 min | fraction unbound [24]: 0.011 | dose excreted [25]: 45% | solubility thermodynamic [3]: 790 µM (≈ 719 µg/mL) | half-life [26]: 720 min | Selectivity ratio [27]: > 50000 | half-life [28]: 234 min | EC50 [4]: 2 nM | solubility thermodynamic [5]: 38 µM (≈ 34.6 µg/mL) | Papp A→B [6]: 0.8 ×10⁻⁶ cm/s | inhibition (INH) [29]: Not Active | fraction unbound [30]: 0.016 | Cmax [31]: 3.94 µM | Cmax [32]: 576 nM | inhibition (INH) [33]: Not Active | Vd [34]: 0.76 L/kg | clearance [7]: 4.33 mL/min/kg | bioavailability [35]: 49% | Activity [36]: 3.2 log10IU/ml | Activity [37]: 0.88 log10IU/ml | clearance [38]: 73.3 mL/min/kg | Selectivity ratio [39]: > 50000 | half-life [40]: > 395 min | Vd [8]: 1.15 L/kg | IC50 [41]: 34 µM | inhibition (INH) [41]: Dose-dependent effect | half-life [42]: > 395 min | fraction unbound [43]: 0.026 | Selectivity ratio [44]: > 50000 | Activity [45]: 3.6 log10IU/ml | half-life [9]: 252 min | IC50 [10]: 3.2 nM | IC50 [46]: 12 µM | inhibition (INH) [46]: Dose-dependent effect | half-life [47]: 37.2 min | Papp B→A [11]: 8.2 ×10⁻⁶ cm/s | AUC [48]: 1410 nM·h
